For 18 compounds, IC50, Activity and viability results are on record in ChEMBL document CHEMBL1136878, “6-amino-4-oxo-1,3-diphenyl-2-thioxo-1,2,3,4-tetrahydropyrimidine-5-carbonyl derivatives as a new class of potent inhibitors of Interleukin-8-induced neutrophil chemotaxis” (Bioorg Med Chem, 2009).

The source made the active and inactive calls. The calls are words filed in the database; no cut-off is given here.

In series [1] the test system is Neutrophil. The series can be described thus: Inhibition of chemotaxis in human neutrophils assessed as inhibition of IL8-induced migration by Boyden chamber assay. It is filed as functional, cell-based. An outline of the steps:
(§1)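 Donor blood neutrophils (dextran sedimentation, Ficoll-Hypaque, hypotonic lysis; >97% pure), preincubated with compound 15 min at room temperature. 4 × 10^5 cells in upper compartment of blind-well chamber, 3 µm cellulose ester filter. Lower compartment: IL-8 10^-9 M, fMLP 10^-8 M or C5a 10^-9 M. Incubation 37 °C, 45 min. Leading-front distance read at ×400, five fields/filter, duplicates. Net migration = stimulated minus spontaneous. IC50 by nonlinear regression, mean of ≥3 experiments.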

The subject of series [2] is Neutrophil. The series can be described thus: Inhibition of chemotaxis in human neutrophils assessed as inhibition of fMLP-induced migration by Boyden chamber assay. The class given is functional, cell-based. An outline of the steps: as §1
In series [3] the test system is Neutrophil. The series can be described thus: Inhibition of chemotaxis in human neutrophils assessed as inhibition of C5a-induced migration by Boyden chamber assay. It is filed as functional, cell-based. An outline of the steps:
as §1

A short description of series [4]: Cytotoxicity against human neutrophils assessed as cell viability by ethidium bromide-fluorescein diacetate test. The class given is cell-based, Neutrophil. Set-up: concentration or dose not given beside the values. The following applies: read-out: Activity. The gist of the method:
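Neutrophils (2 × 10^6/mL) from healthy donor blood, incubated 2 h at 37 °C in CO2 atmosphere with compounds. Cells then stained with fluorescein diacetate/ethidium bromide in HBSS, 10 min at room temperature. Scored under UV dark-field: green = intact membrane (viable), red nucleus = necrotic; percentage viable cells.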

In series [5] the target is T1, C-X-C chemokine receptor type 1 (Homo sapiens) (UniProt P25024).
T1 sequence (whole entry): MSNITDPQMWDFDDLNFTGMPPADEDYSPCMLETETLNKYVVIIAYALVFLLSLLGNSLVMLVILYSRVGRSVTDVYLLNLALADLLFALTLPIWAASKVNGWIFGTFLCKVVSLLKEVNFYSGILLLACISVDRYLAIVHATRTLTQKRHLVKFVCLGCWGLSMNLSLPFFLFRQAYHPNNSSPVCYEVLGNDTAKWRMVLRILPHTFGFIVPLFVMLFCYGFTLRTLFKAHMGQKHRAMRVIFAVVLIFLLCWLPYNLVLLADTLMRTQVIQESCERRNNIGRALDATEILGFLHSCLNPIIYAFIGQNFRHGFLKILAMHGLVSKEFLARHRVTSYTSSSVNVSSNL
The experiment in a line: Binding affinity to CXCR1.

Series [6] has as its target T2, C-X-C chemokine receptor type 2 (Homo sapiens) (UniProt P25025).
T2 sequence (whole entry): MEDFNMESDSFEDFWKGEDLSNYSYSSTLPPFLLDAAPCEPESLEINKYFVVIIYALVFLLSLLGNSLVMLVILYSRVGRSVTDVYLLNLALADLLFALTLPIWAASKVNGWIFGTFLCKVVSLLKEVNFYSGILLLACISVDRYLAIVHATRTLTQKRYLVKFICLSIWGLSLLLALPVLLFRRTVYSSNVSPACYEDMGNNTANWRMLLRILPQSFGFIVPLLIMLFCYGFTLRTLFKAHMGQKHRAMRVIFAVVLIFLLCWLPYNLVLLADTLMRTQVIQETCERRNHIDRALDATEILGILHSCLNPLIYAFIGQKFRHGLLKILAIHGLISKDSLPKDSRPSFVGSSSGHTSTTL
The experiment in a line: Binding affinity to CXCR2.

Series [7] deals with Mus musculus. The series can be described thus: Inhibition of chemotaxis in zymosan-induced peritonitis Swiss mouse model assessed as peritoneal protein concentration at 50 mg/kg, po pretreated 1 hr before zymosan-challenge measured 4 hrs post inducer challenge (Rvb=1961+/-[…]). The class given is functional.
Series [8] relates to Mus musculus. The series can be described thus: Inhibition of chemotaxis in zymosan-induced peritonitis Swiss mouse model assessed as number of peritoneal granulocytes per cavity at 50 mg/kg, po pretreated 1 hr before zymosan-challenge measured 4 hrs post inducer challenge (Rvb=27.1+/-3.5 million). The class given is functional.
Series [9] deals with Mus musculus. The series can be described thus: Inhibition of chemotaxis in zymosan-induced peritonitis Swiss mouse model assessed as number of peritoneal cells per cavity at 50 mg/kg, po pretreated 1 hr before zymosan-challenge measured 4 hrs post inducer challenge (Rvb=31.5+/-1.2 million). It is filed as functional.
Series [10] has as its system Mus musculus. The series can be described thus: Inhibition of chemotaxis in zymosan-induced peritonitis Swiss mouse model assessed as number of peritoneal granulocytes per cavity at 3 mg/kg, po pretreated 1 hr before zymosan-challenge measured 4 hrs post inducer challenge (Rvb=27.1+/-3.5 million). The class given is functional.
Series [11] deals with Mus musculus. The experiment in a line: Inhibition of chemotaxis in zymosan-induced peritonitis Swiss mouse model assessed as number of peritoneal cells per cavity at 3 mg/kg, po pretreated 1 hr before zymosan-challenge measured 4 hrs post inducer challenge (Rvb=31.5+/-1.2 million). The class given is functional.
Series [12] deals with Mus musculus. The experiment in a line: Inhibition of chemotaxis in zymosan-induced peritonitis Swiss mouse model assessed as peritoneal protein concentration at 3 mg/kg, po pretreated 1 hr before zymosan-challenge measured 4 hrs post inducer challenge (Rvb=1961+/-160 µg/mL).

With `CCOC(=O)c1c(NCCN(C)C)n(-c2ccccc2)c(=S)n(-c2ccccc2)c1=O`, the IC50 in [1] came out at 0.1 nM. The result in series [2] and in [3] was inactive. Also, the viability in series [4] is at least 94%.
Take `CC(=O)c1c(N2CCN(C)CC2)n(-c2ccccc2)c(=S)n(-c2ccccc2)c1=O`: in [1], the IC50 came out at 14.8 nM. Moreover, the outcome in [2] was inactive. Also, the viability in series [4] is at least 94%.
For `CCOC(=O)c1c(NCCCN(C)C)n(-c2ccccc2)c(=S)n(-c2ccccc2)c1=O` the same measures were 3.89 nM, “inactive” and at least 94%.
In the case of `CCOC(=O)c1c(NCCOC)n(-c2ccccc2)c(=S)n(-c2ccccc2)c1=O`, the concentration for half-maximal inhibition (IC50) in series [1] was 1.36 nM. Also, the result in series [2], in [5] and in series [6] was inactive. In addition, the viability in series [4] is at least 94%.
Take `COC(=O)c1c(NCCN(C)C)n(-c2ccccc2)c(=S)n(-c2ccccc2)c1=O`: the IC50 in series [1] was 3.32 nM. In addition, in series [2], the outcome was inactive. Moreover, the viability in [4] is at least 94%.
The matching figures for `COC(=O)c1c(NCCc2c[nH]c3ccccc23)n(-c2ccccc2)c(=S)n(-c2ccccc2)c1=O`: 29.6 nM, “inactive” and at least 94%.
With `CCOC(=O)c1c(NCCN(CC)CC)n(-c2ccccc2)c(=S)n(-c2ccccc2)c1=O`, the values for the Activity in [7], in [8] and in series [9] were 1520 µg/mL, 17.7 million and 23.8 million, respectively. Besides, the IC50 in series [1] was determined as 0.02 nM. Also, the result in [2], in series [3], in series [5] and in series [6] was inactive. The viability in series [4] was at least 94%.
In the case of `CCOC(=O)c1c(NCCN2CCOCC2)n(-c2ccccc2)c(=S)n(-c2ccccc2)c1=O`, in series [1], the IC50 came to 172 nM. The outcome in series [2] was inactive. Also, the viability in series [4] was at least 94%.
In the case of `CCOC(=O)c1c(NCCNc2ccccc2)n(-c2ccccc2)c(=S)n(-c2ccccc2)c1=O`, the IC50 in series [1] is 0.61 nM. The outcome in series [2], in series [5] and in series [6] was inactive. For the same compound, the viability in [4] is at least 94%.
In the case of `CCN(CC)CCNc1c(C(=O)OC(C)C)c(=O)n(-c2ccccc2)c(=S)n1-c1ccccc1`, the IC50 in series [1] came to 0.21 nM. The result in series [2] and in series [3] was inactive. Also, the viability in series [4] was at least 94%.
For `C[C@@H]1C[C@H]2[C@@H]3CCC4=CC(=O)C=C[C@]4(C)[C@@]3(F)[C@@H](O)C[C@]2(C)[C@@]1(O)C(=O)CO` [DEXAMETHASONE], the Activity is 18.5 million in series [10], 22 million in series [11] and 1400 µg/mL in series [12].
For the compound `CCOC(=O)c1c(NCCC2CCCN2C)n(-c2ccccc2)c(=S)n(-c2ccccc2)c1=O` (stereo unspecified), the IC50 in series [1] came to 1.61 nM. Further, the outcome in series [2], in series [5] and in series [6] was inactive. Further, in series [4], the viability was at least 94%.
Consider `COC(=O)c1c(NCCc2ccc(S(N)(=O)=O)cc2)n(-c2ccccc2)c(=S)n(-c2ccccc2)c1=O`, for which, in [1], the IC50 was determined as 10.8 nM. Moreover, the result in series [2] was inactive. Further, the viability in series [4] is at least 94%.
For the compound `CC(C)OC(=O)c1c(NCCN(C)C)n(-c2ccccc2)c(=S)n(-c2ccccc2)c1=O`, in series [1], the IC50 was 0.18 nM. For the same compound, the outcome in series [2] and in series [3] was inactive. Moreover, in [4], the viability was at least 94%.
Regarding `CC(=O)c1c(NCCN(C)C)n(-c2ccccc2)c(=S)n(-c2ccccc2)c1=O`, the IC50 in series [1] is 6.86 nM. In addition, the outcome in [2] was inactive. Moreover, in [4], the viability is at least 94%.
The matching figures for `COC(=O)c1c(NCC(OC)OC)n(-c2ccccc2)c(=S)n(-c2ccccc2)c1=O`: 31.2 nM, “inactive” and at least 94%.
For `CCOC(=O)c1c(NCCc2ccccn2)n(-c2ccccc2)c(=S)n(-c2ccccc2)c1=O`, in [1], the IC50 stood at 0.49 nM. In addition, the result in [2], in [5] and in [6] was inactive. Further, the viability in series [4] is at least 94%.
As for `CCOC(=O)c1c(NCCN2CCCCC2)n(-c2ccccc2)c(=S)n(-c2ccccc2)c1=O`, the IC50 in series [1] is 85.4 nM. In series [2], the result was inactive. In addition, the viability in [4] is at least 94%.
